# Data as given in ChEMBL document CHEMBL1649139, “A novel gene, erm(41), confers inducible macrolide resistance to clinical isolates of Mycobacterium abscessus but is absent from Mycobacterium chelonae” (2009).
# Tests used:
# Format in all cases: functional
# [1] = system: Mycobacteroides abscessus; assay: Antimicrobial activity against Mycobacterium abscessus isolate MC1448 at day 14 by broth microdilution method; conditions: isolate MC1448, 336 h
# In short: (§1)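 Clarithromycin MIC by CLSI-conforming broth microdilution. Before testing, cultures were preincubated for 3 days, either in medium alone or in clarithromycin or erythromycin (tested range 0.01–1 μg/ml). Preincubation ran for at least two generations, judged by turbidity increase. Plates were read on day 3 and on extended incubation at days 5 to 14.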
# [2] = system: Mycobacteroides abscessus; assay: Antimicrobial activity against Mycobacterium abscessus isolate MAB30 at day 14 preincubated with 0.1 ug/ml erythromycin for 3 days by broth microdilution method; in short: as §1
# [3] = system: Mycobacteroides abscessus; assay: Antimicrobial activity against Mycobacterium abscessus isolate MC879-2 at day 9 by broth microdilution method; conditions: isolate MC879-2, 216 h
# [4] = system: Mycobacteroides abscessus; assay: Antimicrobial activity against Mycobacterium abscessus isolate MC879-2 at day 5 preincubated with 0.1 ug/ml for 3 days by broth microdilution method
# [5] = system: Mycobacteroides abscessus; assay: Antimicrobial activity against Mycobacterium abscessus isolate MC1028 at day 3 preincubated with 0.1 ug/ml for 3 days by broth microdilution method; in short: as §1
# [6] = system: Mycobacteroides abscessus; assay: Antimicrobial activity against Mycobacterium abscessus isolate MC1082 at day 9 by broth microdilution method; conditions: isolate MC1082, 216 h; in short: as §1
# [7] = system: Mycobacteroides abscessus; assay: Antimicrobial activity against Mycobacterium abscessus isolate MC879 at day 9 preincubated with 0.1 ug/ml erythromycin for 3 days by broth microdilution method
# In short: (§2)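 To test inducible resistance, cultures were preincubated for 3 days in clarithromycin or erythromycin, within 0.01–1 μg/ml. The period was set so cultures passed at least two generations, judged by turbidity increase. Clarithromycin MIC was then determined by CLSI-conforming broth microdilution and read on the stated day, from day 3 up to 14.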
# [8] = system: Mycobacteroides abscessus; assay: Antimicrobial activity against Mycobacterium abscessus isolate MC724 at day 7 by broth microdilution method; conditions: isolate MC724, 168 h
# In short: (§3)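 Clinical M. abscessus isolates were preincubated for 3 days, either in medium alone or in clarithromycin or erythromycin at 0.01 to 1 μg/ml, allowing at least two generations of growth judged by turbidity. The clarithromycin MIC was then determined by CLSI-conforming broth microdilution, with plates read on day 3 and on extended incubation (days 5 to 14).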
# [9] = system: Mycobacteroides abscessus; assay: Antimicrobial activity against Mycobacterium abscessus isolate MC1082 at day 9 preincubated with 0.1 ug/ml for 3 days by broth microdilution method; in short: as §1
# [10] = system: Mycobacteroides abscessus; assay: Antimicrobial activity against Mycobacterium abscessus isolate MC1082 at day 7 by broth microdilution method; conditions: isolate MC1082, 168 h; in short: as §1
# [11] = system: Mycobacteroides abscessus; assay: Antimicrobial activity against Mycobacterium abscessus isolate MC958 on day 14 by broth microdilution method; conditions: isolate MC958, 336 h
# [12] = system: Mycobacteroides abscessus; assay: Antimicrobial activity against Mycobacterium abscessus isolate MAB30 at day 9 by broth microdilution method; conditions: isolate MAB30, 216 h; in short: as §1
# [13] = system: Mycobacteroides abscessus; assay: Antimicrobial activity against Mycobacterium abscessus isolate MC958 on day 10 by broth microdilution method; conditions: isolate MC958, 240 h
# [14] = system: Mycobacteroides abscessus; assay: Antimicrobial activity against Mycobacterium abscessus isolate MC723 at day 5 by broth microdilution method; conditions: isolate MC723, 120 h
# In short: (§4)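 Clarithromycin MIC by broth microdilution following CLSI guidelines. Before testing, organisms were preincubated for 3 days in medium alone or in clarithromycin or erythromycin (0.01–1 μg/ml), long enough for at least two generations judged by turbidity increase. MICs were read on day 3 and again on extended incubation out to day 14.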
# [15] = system: Mycobacteroides abscessus; assay: Antimicrobial activity against Mycobacterium abscessus isolate MC958 at day 14 preincubated with 0.1 ug/ml for 3 days by broth microdilution method; in short: as §2
# [16] = system: Mycobacteroides abscessus; assay: Antimicrobial activity against Mycobacterium abscessus isolate MC720 at day 7 preincubated with 0.1 ug/ml for 3 days by broth microdilution method; in short: as §4
# [17] = system: Mycobacteroides abscessus; assay: Antimicrobial activity against Mycobacterium abscessus isolate MC879-2 at day 7 preincubated with 0.1 ug/ml erythromycin for 3 days by broth microdilution method
# [18] = system: Mycobacteroides abscessus; assay: Antimicrobial activity against Mycobacterium abscessus isolate MC719 at day 7 preincubated with 0.1 ug/ml for 3 days by broth microdilution method; in short: as §4
# [19] = system: Mycobacteroides abscessus; assay: Antimicrobial activity against Mycobacterium abscessus isolate MC1028 at day 3 by broth microdilution method; conditions: isolate MC1028, 72 h; in short: as §1
# [20] = system: Mycolicibacterium smegmatis; assay: Antimicrobial activity against Mycobacterium smegmatis transformed with erm allele Mycobacterium abscessus isolate MC879-2 by broth microdilution method
# [21] = system: Mycobacteroides abscessus; assay: Antimicrobial activity against Mycobacterium abscessus isolate MC1082 at day 7 preincubated with 0.1 ug/ml erythromycin for 3 days by broth microdilution method; in short: as §1
# [22] = system: Mycobacteroides abscessus; assay: Antimicrobial activity against Mycobacterium abscessus isolate MC958 at day 3 preincubated with 0.1 ug/ml for 3 days by broth microdilution method; in short: as §2
# [23] = system: Mycolicibacterium smegmatis; assay: Antimicrobial activity against Mycobacterium smegmatis transformed with erm allele Mycobacterium abscessus isolate MC1082 by broth microdilution method
# [24] = system: Mycobacteroides abscessus; assay: Antimicrobial activity against Mycobacterium abscessus isolate MC958 at day 5 by broth microdilution method; conditions: isolate MC958, 120 h
# In short: (§5)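 Clarithromycin MIC by broth microdilution following CLSI guidelines. Organisms were preincubated […], for 3 days before the assay. This allowed at least two generations, judged by the rise in turbidity. The MIC was read at the stated day, with incubation extended from day 3 to as long as 14 days.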
# [25] = system: Mycobacteroides abscessus; assay: Antimicrobial activity against Mycobacterium abscessus isolate MC723 at day 9 preincubated with 0.1 ug/ml for 3 days by broth microdilution method; in short: as §4
# [26] = system: Mycobacteroides abscessus; assay: Antimicrobial activity against Mycobacterium abscessus isolate MC724 at day 3 preincubated with 0.1 ug/ml for 3 days by broth microdilution method; in short: as §2
# [27] = system: Mycobacteroides abscessus; assay: Antimicrobial activity against Mycobacterium abscessus isolate MC724 at day 14 preincubated with 0.1 ug/ml for 3 days by broth microdilution method; in short: as §4
# [28] = system: Mycobacteroides abscessus; assay: Antimicrobial activity against Mycobacterium abscessus isolate MC720 at day 14 by broth microdilution method; conditions: isolate MC720, 336 h; in short: as §4
# [29] = system: Mycobacteroides abscessus; assay: Antimicrobial activity against Mycobacterium abscessus isolate MC958 at day 9 preincubated with 0.1 ug/ml erythromycin for 3 days by broth microdilution method
# [30] = system: Mycolicibacterium smegmatis; assay: Antimicrobial activity against Mycobacterium smegmatis transformed with erm allele Mycobacterium abscessus isolate MC720 preincubated with 2 ug/ml erythromycin for 20 to 24 hrs by broth microdilution method
# [31] = system: Mycobacteroides abscessus; assay: Antimicrobial activity against Mycobacterium abscessus isolate MC719 at day 5 preincubated with 0.1 ug/ml for 3 days by broth microdilution method; in short: as §3
# [32] = system: Mycobacteroides abscessus; assay: Antimicrobial activity against Mycobacterium abscessus isolate MC723 at day 5 preincubated with 0.1 ug/ml for 3 days by broth microdilution method; in short: as §3
# [33] = system: Mycobacteroides abscessus; assay: Antimicrobial activity against Mycobacterium abscessus isolate MC1028 at day 5 by broth microdilution method; conditions: isolate MC1028, 120 h; in short: as §1
# [34] = system: Mycobacteroides abscessus; assay: Antimicrobial activity against Mycobacterium abscessus isolate MC879 at day 14 preincubated with 0.1 ug/ml erythromycin for 3 days by broth microdilution method; in short: as §2
# [35] = system: Mycobacteroides abscessus; assay: Antimicrobial activity against Mycobacterium abscessus isolate MC958 at day 14 by broth microdilution method; conditions: isolate MC958, 336 h; in short: as §5
# [36] = system: Mycobacteroides abscessus; assay: Antimicrobial activity against Mycobacterium abscessus isolate MC723 at day 14 by broth microdilution method; conditions: isolate MC723, 336 h; in short: as §4
smiles,measurement,setting,value
CC[C@H]1OC(=O)[C@H](C)[C@@H](O[C@H]2C[C@@](C)(OC)[C@@H](O)[C@H](C)O2)[C@H](C)[C@@H](O[C@@H]2O[C@H](C)C[C@H](N(C)C)[C@H]2O)[C@](C)(OC)C[C@@H](C)C(=O)[C@H](C)[C@@H](O)[C@]1(C)O [CLARITHROMYCIN],MIC,[1],> 32 µg/mL
same,MIC,[2],≤ 0.5 µg/mL
same,MIC,[3],> 32 µg/mL
same,MIC,[4],> 32 µg/mL
same,MIC,[5],≤ 0.5 µg/mL
same,MIC,[6],≤ 0.5 µg/mL
same,MIC,[7],> 32 µg/mL
same,MIC,[8],8 µg/mL
same,MIC,[9],≤ 0.5 µg/mL
same,MIC,[10],≤ 0.5 µg/mL
same,MIC,[11],32 µg/mL
same,MIC,[12],≤ 0.5 µg/mL
same,MIC,[13],32 µg/mL
same,MIC,[14],1 µg/mL
same,MIC,[15],> 32 µg/mL
same,MIC,[16],> 32 µg/mL
same,MIC,[17],> 32 µg/mL
same,MIC,[18],> 32 µg/mL
same,MIC,[19],≤ 0.5 µg/mL
same,MIC,[20],2 µg/mL
same,MIC,[21],≤ 0.5 µg/mL
same,MIC,[22],≤ 0.5 µg/mL
same,MIC,[23],≤ 0.5 µg/mL
same,MIC,[24],1 µg/mL
same,MIC,[25],> 32 µg/mL
same,MIC,[26],≤ 0.5 µg/mL
same,MIC,[27],> 32 µg/mL
same,MIC,[28],> 32 µg/mL
same,MIC,[29],> 32 µg/mL
same,MIC,[30],16 µg/mL
same,MIC,[31],4 µg/mL
same,MIC,[32],4 µg/mL
same,MIC,[33],≤ 0.5 µg/mL
same,MIC,[34],> 32 µg/mL
same,MIC,[35],> 32 µg/mL
same,MIC,[36],> 32 µg/mL
